Active and inactive are the calls of the source. No cut-off for these calls is given here.
Legend:
Candida tropicalis [1] = experiment: Fungicidal activity against Candida tropicalis cgmcc2.1975 incubated for 48 hrs followed by replating on YM agar plate and measured after 48 hrs; type: functional
Summary of the method: (§1)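 Yeast diluted in MOPS-buffered RPMI 1640 to (0.5–1) × 10^3 CFU/mL (CLSI M27-A2, modified) and mixed 1:1 with peptide serially diluted in 0.2% BSA. After 48 h at 28 °C, 50 μL per well was plated on YM agar and incubated 48 h at 28 °C. MFC taken as the lowest concentration killing ≥99.9% of cells. Three or more independent experiments, triplicate wells.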

Candida parapsilosis = experiment: Fungicidal activity against Candida parapsilosis cgmcc2.3989 incubated for 48 hrs followed by replating on YM agar plate and measured after 48 hrs; type: functional; summary of the method: as §1
Candida albicans [2] = experiment: Fungicidal activity against Candida albicans cgmcc2.2086 incubated for 48 hrs followed by replating on YM agar plate and measured after 48 hrs; type: functional; summary of the method: as §1
Staphylococcus aureus [3] = experiment: Antibacterial activity against Staphylococcus aureus ATCC 25923 measured after 24 hrs; type: functional
Summary of the method: (§2)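 Broth microdilution modified from NCCLS. Mid-log bacteria at (0.5–1) × 10^5 CFU mL−1 in MHB, mixed with peptides serially diluted in 0.2% BSA. Incubated 24 h at 37 °C, read at A492. MIC taken as lowest concentration giving 95% growth inhibition. At least three independent experiments, each with three technical replicates.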

Staphylococcus aureus [4] = experiment: Antibacterial activity against Staphylococcus aureus ATCC 29213 measured after 18 to 24 hrs in presence of ZnCl2; type: functional
Summary of the method: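 MIC broth microdilution (MHB, 0.2% BSA peptide diluent, A492, 95% inhibition) run in the presence of physiological salts at final concentrations of 6 μM NH4Cl or 8 μM ZnCl2. Three independent assays, each with three technical replicates.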

Escherichia coli = experiment: Antibacterial activity against Escherichia coli ATCC 25922 measured after 18 to 24 hrs in presence of NH4Cl; type: functional
Staphylococcus aureus [5] = experiment: Antibacterial activity against Staphylococcus aureus ATCC 29213 measured after 24 hrs; type: functional; summary of the method: as §2
Candida albicans [6] = experiment: Antifungal activity against Candida albicans cgmcc2.2086 measured after 48 hrs in presence of ZnCl by broth microdilution method; type: functional
Candida tropicalis [7] = experiment: Antifungal activity against Candida tropicalis cgmcc2.1975 measured after 48 hrs by broth microdilution method; type: functional
Summary of the method: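 Modified CLSI M27-A2 microdilution. Yeast colonies were diluted in MOPS-buffered RPMI 1640 to a final (0.5–1) × 10^3 CFU mL−1 and mixed with an equal volume of peptide serially diluted in 0.2% BSA. After 48 h at 28 °C, MIC was read at A492 as the lowest concentration inhibiting 95% of growth. At least three independent experiments, each with three technical replicates.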

[8] = Conformational stability in sodium dodecyl sulfate assessed as beta-sheet conformation by measuring absorption spectra at maximum dichroic band at 35 uM by CD spectra analysis; type: physicochemical
Summary of the method: (§3)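 CD spectra from 190 to 250 nm of peptide at 35 μM in 10 mM PBS, 30 mM SDS micelles or 50% TFE, recorded in a 1.0-mm quartz cell. Ellipticity was converted to mean residue ellipticity. Three independent scans, each averaged over more than 3 runs.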

[9] = Bactericidal activity against Salmonella pullorum ATCC 7913 incubated for 24 hrs followed by replating on agar plate and measured after overnight incubation; type: functional, Salmonella enterica subsp. enterica serovar Pullorum; conditions: Salmonella enterica, ATCC 7913, 24 h; read-out: MBC>99.9
Summary of the method: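 Mid-log bacteria diluted in MHB to (0.5–1) × 10^5 CFU/mL and mixed 1:1 with peptide serially diluted in 0.2% BSA. After 24 h at 37 °C, 50 μL of each mixture was plated on agar and incubated overnight. MBC taken as the lowest concentration killing >99.9% of cells. At least three independent experiments, each with three technical replicates.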

[10] = Conformational stability in sodium dodecyl sulfate assessed as beta-sheet conformation by measuring absorption spectra at minimum dichroic band at 35 uM by CD spectra analysis; type: physicochemical; summary of the method: as §3
Pseudomonas aeruginosa [11] = experiment: Antibacterial activity against Pseudomonas aeruginosa ATCC 27853 assessed as ratio of MBC after and before 30 serial passages at sub-MBC; type: functional
Summary of the method: (§4)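 P. aeruginosa ATCC 27853 passaged every 24 h by 100-fold dilution in MHB containing sub-MBC drug, for 30 passages. MBC was tested on the cells from each passage. Control cells were passaged in drug-free MHB. Run independently in triplicate with three biological replicates.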

Pseudomonas aeruginosa [12] = experiment: Antibacterial activity against Pseudomonas aeruginosa ATCC 27853 at sub-MBC measured after 17 serial passages; type: functional, organism-based; summary of the method: as §4
[13] = tested on: Salmonella enterica subsp. enterica serovar Pullorum; experiment: Antibacterial activity against Salmonella pullorum ATCC 7913 measured after 24 hrs; type: functional
Summary of the method: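 Broth microdilution adapted from NCCLS. Mid-log bacteria were diluted in MHB to a final (0.5–1) × 10^5 CFU mL−1. Peptides were serially diluted in 0.2% BSA and mixed with an equal volume of cells. After 24 h at 37 °C, MIC was read at A492 as the lowest concentration inhibiting 95% of growth. At least three independent experiments, each with three technical replicates.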

[14] = Conformational stability in sodium dodecyl sulfate at 35 uM by CD spectra analysis; type: physicochemical; summary of the method: as §3

## H-AARIILRYRFR-NH2
Candida tropicalis [1]
  MFC<=99.9: 32 µM
Candida parapsilosis
  MFC<=99.9: 128 µM
Candida albicans [2]
  MFC<=99.9: 64 µM
Staphylococcus aureus [3]; ATCC 25923, 24 h
  MIC95: 8 µM
Staphylococcus aureus [4]
  MIC95: 2 µM
Escherichia coli
  MIC95: 8 µM
Staphylococcus aureus [5]; ATCC 29213, 24 h
  MIC95: 4 µM
Candida albicans [6]; cgmcc2.2086, 48 h
  MIC95: 64 µM
Candida tropicalis [7]; cgmcc2.1975, 48 h
  MIC95: 16 µM
[8]
  Wavelength of maximum dichroic band: 200 nm
[9]
  MBC: 8 µM
[10]
  Activity: 216 to 220 nm

## GENTAMICIN
Staphylococcus aureus [3]
  MIC95: 1 µM
Pseudomonas aeruginosa [11]
  Ratio: 32
Staphylococcus aureus [4]
  MIC95: 1 µM
Escherichia coli
  MIC95: 1 µM
Staphylococcus aureus [5]
  MIC95: 1 µM
Candida albicans [6]
  MIC95: > 128 µM
Candida tropicalis [7]
  MIC95: > 128 µM
Pseudomonas aeruginosa [12]
  Activity: inactive
[13]
  MIC95: 1 µM

## H-AARIILRLRFR-NH2
Candida tropicalis [1]
  MFC<=99.9: 4 µM
Candida parapsilosis
  MFC<=99.9: 8 µM
Candida albicans [2]
  MFC<=99.9: 16 µM
Staphylococcus aureus [3]; ATCC 25923, 24 h
  MIC95: 2 µM
Staphylococcus aureus [4]
  MIC95: 2 µM
Escherichia coli
  MIC95: 4 µM
Staphylococcus aureus [5]; ATCC 29213, 24 h
  MIC95: 2 µM
Candida albicans [6]; cgmcc2.2086, 48 h
  MIC95: 8 µM
Candida tropicalis [7]; cgmcc2.1975, 48 h
  MIC95: 4 µM
[8]
  Wavelength of maximum dichroic band: 200 nm
[9]
  MBC: 8 µM
[10]
  Activity: 216 to 220 nm

## POLYMYXIN B
Candida parapsilosis
  MFC<=99.9: 16 µM
Candida albicans [2]
  MFC (≥99.9% killing): 64 µM
Staphylococcus aureus [3]
  MIC95: 64 µM
Staphylococcus aureus [4]
  MIC95: 32 µM
Escherichia coli
  MIC95: 2 µM
Staphylococcus aureus [5]
  MIC95: 32 µM
Candida albicans [6]
  MIC95: 32 µM
Candida tropicalis [7]
  MIC95: > 128 µM
[13]
  MIC95: 1 µM

## H-AARIILRIRFR-NH2
Candida tropicalis [1]
  MFC<=99.9: 4 µM
Candida parapsilosis
  MFC<=99.9: 8 µM
Candida albicans [2]
  MFC<=99.9: 8 µM
Staphylococcus aureus [3]; ATCC 25923, 24 h
  MIC95: 2 µM
Staphylococcus aureus [4]
  MIC95: 2 µM
Escherichia coli
  MIC95: 4 µM
Staphylococcus aureus [5]; ATCC 29213, 24 h
  MIC95: 2 µM
Candida albicans [6]; cgmcc2.2086, 48 h
  MIC95: 8 µM
Candida tropicalis [7]; cgmcc2.1975, 48 h
  MIC95: 4 µM
[8]
  Wavelength of maximum dichroic band: 200 nm
[9]
  MBC: 4 µM
[10]
  Activity: 216 to 220 nm

## H-AARIILRNRFR-NH2
Staphylococcus aureus [3]; ATCC 25923, 24 h
  MIC95: > 128 µM
[14]
  Stability: Unstable
Staphylococcus aureus [4]
  MIC95: > 128 µM
Escherichia coli
  MIC95: 16 µM
Staphylococcus aureus [5]; ATCC 29213, 24 h
  MIC95: > 128 µM
Candida albicans [6]; cgmcc2.2086, 48 h
  MIC95: > 128 µM
Candida tropicalis [7]; cgmcc2.1975, 48 h
  MIC95: > 128 µM
[9]
  MBC: 32 µM

## H-AARIILRRRFR-NH2
Candida tropicalis [1]
  MFC<=99.9: 128 µM
Candida parapsilosis
  MFC<=99.9: 128 µM
Staphylococcus aureus [3]; ATCC 25923, 24 h
  MIC95: 32 µM
[14]
  Stability: Unstable
Staphylococcus aureus [4]
  MIC95: 16 µM
Escherichia coli
  MIC95: 8 µM
Staphylococcus aureus [5]; ATCC 29213, 24 h
  MIC95: 16 µM
Candida albicans [6]; cgmcc2.2086, 48 h
  MIC95: > 128 µM
Candida tropicalis [7]; cgmcc2.1975, 48 h
  MIC95: 64 µM
[9]
  MBC: 32 µM

## H-AARIILRPRFR-NH2
Staphylococcus aureus [3]; ATCC 25923, 24 h
  MIC95: > 128 µM
[14]
  Stability: Unstable
Staphylococcus aureus [4]
  MIC95: > 128 µM
Escherichia coli
  MIC95: 16 µM
Staphylococcus aureus [5]; ATCC 29213, 24 h
  MIC95: > 128 µM
Candida albicans [6]; cgmcc2.2086, 48 h
  MIC95: > 128 µM
Candida tropicalis [7]; cgmcc2.1975, 48 h
  MIC95: > 128 µM
[9]
  MBC: 64 µM

## H-AARIILRGRFR-NH2
Candida tropicalis [1]
  MFC<=99.9: 32 µM
Staphylococcus aureus [3]; ATCC 25923, 24 h
  MIC95: 16 µM
[14]
  Stability: Unstable
Staphylococcus aureus [4]
  MIC95: 8 µM
Escherichia coli
  MIC95: 8 µM
Staphylococcus aureus [5]; ATCC 29213, 24 h
  MIC95: 8 µM
Candida albicans [6]; cgmcc2.2086, 48 h
  MIC95: > 128 µM
Candida tropicalis [7]; cgmcc2.1975, 48 h
  MIC95: 16 µM
[9]
  MBC: 8 µM

— ChEMBL document CHEMBL4350958, “Rational Design of Short Peptide Variants by Using Kunitzin-RE, an Amphibian-Derived Bioactivity Peptide, for Acquired Potent Broad-Spectrum Antimicrobial and Improved Therapeutic Potential of Commensalism Coinfection of Pathogens” (J Med Chem, 2019)
